Consider three molecules from ChEMBL document CHEMBL2146476, “Discovery of selective glucocorticoid receptor modulator MK-5932” (Bioorg Med Chem, 2011).

In data set [1] the test system is Rattus norvegicus. Kind of data set: Toxicity in oxazolone-induced Sprague-Dawley rat chronic dermatitis model assessed as increase in plasma insulin level at 0.5 to 5 mg/kg, po qd administered after 7 days of oxazolone sensitization measured after 4 to 5 hrs last post treatment on day 14. The conditions noted are these: in vivo. It counts as organism-based. Further details: route oral. The procedure, abridged: (§1)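 Intact 6-month-old female Sprague-Dawley rats sensitized with oxazolone on ventral abdomen on Day 0. One randomly selected ear challenged with oxazolone on Days 7 and 9, other ear given vehicle. Daily oral dosing for 7 d from Day 7, with 6-methylprednisolone or DEX as positive controls. Blood taken ~4-5 h after last dose for plasma insulin. Inflammation read as inter-ear thickness difference.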

Data set [2] relates to Rattus norvegicus. Briefly: Antiinflammatory activity in oxazolone-induced Sprague-Dawley rat chronic dermatitis model at 0.5 to 5 mg/kg, po qd administered after 7 days of oxazolone sensitization measured after 4 to 5 hrs last post treatment on day 14. It counts as functional, organism-based. The procedure, abridged:
as §1

The target of data set [3] is T1, Glucocorticoid receptor (Homo sapiens) (UniProt P04150).
T1 sequence (whole entry): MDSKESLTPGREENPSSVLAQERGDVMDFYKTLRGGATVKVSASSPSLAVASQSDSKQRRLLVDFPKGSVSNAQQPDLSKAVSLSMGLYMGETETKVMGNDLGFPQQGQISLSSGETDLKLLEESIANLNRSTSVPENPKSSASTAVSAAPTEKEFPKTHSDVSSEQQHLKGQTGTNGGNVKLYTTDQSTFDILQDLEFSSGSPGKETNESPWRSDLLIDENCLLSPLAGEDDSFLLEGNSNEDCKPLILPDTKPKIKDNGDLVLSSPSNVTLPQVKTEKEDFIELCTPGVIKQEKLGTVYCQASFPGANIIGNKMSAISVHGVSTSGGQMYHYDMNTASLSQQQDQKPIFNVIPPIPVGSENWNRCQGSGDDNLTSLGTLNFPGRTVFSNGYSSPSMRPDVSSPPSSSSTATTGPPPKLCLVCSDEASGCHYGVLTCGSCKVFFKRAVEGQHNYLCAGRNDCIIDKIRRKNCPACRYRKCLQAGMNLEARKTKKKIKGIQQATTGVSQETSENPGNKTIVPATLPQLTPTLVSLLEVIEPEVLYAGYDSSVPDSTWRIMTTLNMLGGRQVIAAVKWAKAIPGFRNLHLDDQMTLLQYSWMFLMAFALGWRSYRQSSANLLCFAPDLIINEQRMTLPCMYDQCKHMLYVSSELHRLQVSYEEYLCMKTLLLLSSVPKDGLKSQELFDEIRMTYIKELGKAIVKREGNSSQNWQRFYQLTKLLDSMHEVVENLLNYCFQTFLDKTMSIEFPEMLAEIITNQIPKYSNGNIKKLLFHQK
Briefly: Transactivation activity at GR-mediated modulation of MMTV promoter activity in human HeLa cells transfected with luciferase gene linked to MMTV promoter after 16 hrs by luciferase reporter gene assay. It counts as cell-based. The procedure, abridged:
(§2)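 HeLa or A549 cells transiently transfected with a luciferase reporter under the MMTV promoter (two GREs), in 10% charcoal-stripped FBS. Compound exposure 16 h, then luciferase measured. Activity expressed as percent of the span between DMSO and dexamethasone controls. Mean of at least three runs.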
On the technique in general: Reporter assays use an easily measured gene product as a stand-in for the process of interest.

The test system of data set [4] is Rattus norvegicus. Briefly: Toxicity in oxazolone-induced Sprague-Dawley rat chronic dermatitis model assessed as increase in plasma insulin level at 0.3 to 60 mg/kg, po qd administered after 7 days of oxazolone sensitization measured after 4 to 5 hrs last post treatment on day 14. The class given is organism-based. Also noted: route oral. The conditions noted are these: in vivo. The procedure, abridged:
as §1

Data set [5] concerns the target T1, Glucocorticoid receptor (Homo sapiens). Kind of data set: Transrepression activity at glucocorticoid receptor in human LPS and TPA-stimulated U937 cells assessed as effect on glucocorticoid-induced TNFalpha repression by beta lactamase reporter gene assay. It counts as cell-based. The conditions noted are these: U-937. The procedure, abridged: (§3)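 U937 cells stably carrying a β-lactamase reporter driven by the human TNF-α promoter (-1083 to +182), in 5% charcoal-stripped FBS. Stimulated with 1 µg/mL LPS plus 50 ng/mL TPA, compound exposure 16 h. β-Lactamase read out. Activity expressed as percent of the span between DMSO and 100 nM dexamethasone controls. Mean of at least three runs.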

For data set [6], the system named is Liver microsomes. Briefly: Drug metabolism in human liver microsomes assessed as metabolite M1 level up to 50 mins by LC-MS analysis. The class given is ADME, Microsome. For orientation: Microsomes from liver hold many membrane-bound enzymes, among them those of drug oxidation.
Data set [7] deals with T1, Glucocorticoid receptor (Homo sapiens). Kind of data set: Transrepression activity at glucocorticoid receptor in human LPS and TPA-stimulated U937 cells assessed as effect on glucocorticoid-induced TNFalpha repression by beta lactamase reporter gene assay relative to dexamethasone. It counts as cell-based. The following applies: U-937. The procedure, abridged: as §3
Data set [8] addresses T2, Glucocorticoid receptor (Homo sapiens, UniProt P04150).
T2 sequence (P04150 whole entry): T1 sequence (whole entry)
Briefly: Displacement of [3H]-dexamethasone from human full length GR expressed in insect Sf21 cells. The procedure, abridged:
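Human full-length GR expressed in insect cells, incubated with compound and 3H-dexamethasone overnight at 4 °C. Bound radioactivity quantified after filtration capture. Nonspecific binding defined with excess unlabelled dexamethasone. Mean of at least two runs.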
In general terms: Loss of bound radioactivity is the signal in a displacement assay; it reports binding, not function.

In data set [9] the test system is Liver microsomes. Briefly: Drug metabolism in rat liver microsomes assessed as metabolite M3 level up to 50 mins by LC-MS analysis. The class given is ADME, Microsome.
Data set [10] has as its target T1, Glucocorticoid receptor (Homo sapiens). Briefly: Transactivation activity at GR-mediated modulation of MMTV promoter activity in human A549 cells transfected with luciferase gene linked to MMTV promoter after 16 hrs by luciferase reporter gene assay. It counts as cell-based. The procedure, abridged:
as §2

For data set [11], the system named is Liver microsomes. Kind of data set: Drug metabolism in rat liver microsomes assessed as metabolite M2 level up to 50 mins by LC-MS analysis. The class given is ADME, Microsome.
The test system of data set [12] is Liver microsomes. Briefly: Drug metabolism in human liver microsomes assessed as metabolite M3 level up to 50 mins by LC-MS analysis. It counts as ADME, Microsome.
In data set [13] the target is T1, Glucocorticoid receptor (Homo sapiens). Kind of data set: Transactivation activity at GR-mediated modulation of MMTV promoter activity in human A549 cells transfected with luciferase gene linked to MMTV promoter after 16 hrs by luciferase reporter gene assay relative to dexamethasone. It counts as cell-based. The procedure, abridged: as §2
Data set [14] relates to Liver microsomes. Kind of data set: Drug metabolism in human liver microsomes assessed as metabolite M2 level up to 50 mins by LC-MS analysis. It counts as ADME, Microsome.
Data set [15] relates to Rattus norvegicus. Briefly: Antiinflammatory activity in oxazolone-induced Sprague-Dawley rat chronic dermatitis model at 0.3 to 60 mg/kg, po qd administered after 7 days of oxazolone sensitization measured after 4 to 5 hrs last post treatment on day 14. It counts as functional, organism-based. The procedure, abridged: as §1
For data set [16], the target named is T1, Glucocorticoid receptor (Homo sapiens). Briefly: Transactivation activity at GR-mediated modulation of MMTV promoter activity in human HeLa cells transfected with luciferase gene linked to MMTV promoter after 16 hrs by luciferase reporter gene assay relative to dexamethasone. It counts as cell-based. The procedure, abridged: as §2
Data set [17] relates to Liver microsomes. Kind of data set: Drug metabolism in rat liver microsomes assessed as metabolite M1 level up to 50 mins by LC-MS analysis. It counts as ADME, Microsome.
Data set [18] deals with Rattus norvegicus. Briefly: Drug metabolism in oxazolone-induced Sprague-Dawley rat chronic dermatitis model assessed as 2-fluoro-6-(2-((4aS,5R)-1-(4-fluorophenyl)-5-hydroxy-4a-methyl-1,4,4a,5,6,7-hexahydrocyclopenta[f]indazol-5-yl)ethyl)-N-(1-(hydroxymethyl)cyclopropyl)benzamide level at 15 mg/kg, po. The following applies: in vivo.
A short description of data set [19]: Drug uptake in oxazolone-induced Sprague-Dawley rat chronic dermatitis model at 15 mg/kg, po. The class given is ADME, organism-based. Further details: dose 15 mg/kg, route oral. The following applies: in vivo, read-out: Drug uptake. The procedure, abridged:
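Exposure measured in female Sprague-Dawley rats in the oxazolone chronic dermatitis model: sensitization Day 0, ear challenge Days 7 and 9, daily oral dosing for 7 d from Day 7. Exposure expressed as µM h. Blood collected ~4-5 h after last dose.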

pKi: −log10 of the molar value. Activity calls are given as the source filed them. The calls are words filed in the database; no cut-off is given here.

Regarding `C[C@H]1C[C@@H]2[C@H]([C@@H](O)C[C@@]3(C)[C@H]2CC[C@]3(O)C(=O)CO)[C@@]2(C)C=CC(=O)C=C12` [METHYLPREDNISOLONE], in data set [1], the Activity result is “Toxic”. Besides, in [2], the result was Active.
As to `C[C@]12Cc3cnn(-c4ccc(F)cc4)c3C=C1CC[C@@]2(O)CCc1ccc(F)cc1C(N)=O`, the figures for the IP in [3], in data set [5] and in data set [10] were 153 nM, 131 nM and 186 nM, respectively. For the same molecule, the Activity entry in [4] is “Non-toxic”. Also, the Drug metabolism result is recorded as “Active” in [6]; “Not Active” in data set [9]; “Active” in [11]; “Active” in data set [12]; “Active” in data set [14]; “Active” in data set [17]. Moreover, the figures for the Emax in data set [7], in data set [13] and in data set [16] were 73%, 35% and 23%, respectively. The molecule also showed a pKi in [8] of 8.52. Also, the outcome in data set [15] was Active.
Consider `CC1(NC(=O)c2c(F)cccc2CC[C@]2(O)CCC3=Cc4c(cnn4-c4ccc(F)cc4)C[C@@]32C)CC1`, for which the IP in [3] came to 27 nM; in data set [5], 20 nM; in data set [10], 32 nM. Moreover, the values for the Emax in data set [7], in data set [13] and in [16] were 81%, 41% and 33%, respectively. This molecule had a pKi in data set [8] greater than 9.00. For the same molecule, the Drug metabolism in data set [18] was found to be 3.8 µM·h. Further, the AUC in data set [19] came out at 64 µM·h.

As a reminder, the Emax is the maximal effect, on the per cent scale that the assay sets. In general, pKi refers to the negative decadic logarithm of the Ki, by convention in mol/L. Lower therefore signals a large Ki.
